Screening results as filed in PubChem BioAssay.
A selection: hits, their analogues and other compounds. The true share with any hit is near 3.5%.
DENV2 CPE rescue – DENV2-induced cell death inhibition. DENV2-infected cells, cytopathic effect rescue, plate reader. 350,000 tested, 1.7% active. CPE inhibition, % at 9.99 µM; in the data active = CPE inhibition above about 20%, passing the limit was not always enough; tested in BHK-21 cells;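 also: 0% = median of neutral control wells and 100% = median of positive control wells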
PglD DTNB – inhibitors of Campylobacter jejuni PglD acetyltransferase; purified PglD enzyme, DTNB colorimetric CoA detection; inhibition, % at 12.5 µM; 360,000 tested, 0.098% active; in the data active = inhibition above about 16%, passing the limit was not always enough
rRNA inh HTS – selective bacterial rRNA inhibition in E. coli | E. coli WT GFP vs humanized-ribosome RFP mutants, fluorescence, 24 h; hits give low values; DMSO median 0, no signal -100 | GFP signal change (wild-type ribosome), % (test concentration not listed) | 350,000 tested, 1.6% active;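 active = significant combined selectivity score with lowered wild-type GFP, culture density cut under 30%, mutant RFP and density less affected; inactive = any of these conditions unmet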
HIV Env fusion – blocks HIV Env-driven cell-cell fusion | inhibition, % at 12.3 µM | HeLa-JRFL Env/CEM21 cell fusion, luciferase | 360,000 tested, 1.1% active | AID 651610;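 active = mean replicate inhibition score of at least 50 and every replicate individually at or above 50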;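 also: 0% = plate neutral controls and 100% = maraviroc near 300 nM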
PGC1a acetyl inh – lowers PGC1a acetylation signal in U2OS cells | AlphaScreen anti-acetyl-lysine; with virally co-expressed GCN5 acetyltransferase | inhibition, % at 15.6 µM | 350,000 tested, 0.17% active | AID 651687;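 active = every replicate shows inhibition of at least 40%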;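 also: 0% = neutral control wells and 100% = positive control wells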
FN deposition inh – fibronectin deposition inhibition; AH1F fibroblasts, Alexa488-fibronectin deposition fluorescence, overnight; inhibition, % at 12.6 µM; 350,000 tested, 0.086% active; AID 743247;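 active = mean inhibition across replicates of 30% or more, regardless of how many single replicates reach that level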;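 also: positive control wells lacked labelled fibronectin entirely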
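Material: AH1F fibroblast monolayer depositing Alexa488-labelled fibronectin into matrix | Input: 10000 AH1F cells/well | Medium: DMEM plus 2% serum, read in PBS | Reagent: Alexa488-fibronectin, 24 nM final in well | Compound dosing: One dose per compound, pinned | Schedule: 1 h adhesion, overnight exposure | Measured by: Fluorescence at 485 nm excitation, 525 nm emission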
Active calls of the source: *; ? = inconclusive; nt = no result given; [ ] = dose if it differs, or a comment.

SMILES	DENV2 CPE rescue	PglD DTNB	rRNA inh HTS	HIV Env fusion	PGC1a acetyl inh	FN deposition inh
C[C@@H]1CN([C@@H](C)CO)C(=O)c2cc(NS(=O)(=O)c3ccc(Cl)cc3)ccc2O[C@@H]1CN(C)Cc1ccc2c(c1)OCO2	-0.6	-1.1	-0.7	nt	-2.3	-0.7
Cc1noc(C)c1NC(=O)Nc1cccc2c1O[C@H](CN(C)S(=O)(=O)c1ccc(F)cc1)[C@@H](C)CN([C@H](C)CO)C2=O	-1.3	-0.5	0.3	-18.5	9.6	-1.2
C[C@@H]1CCCCO[C@H](CN(C)C(=O)CCCN(C)C)[C@H](C)CN([C@@H](C)CO)C(=O)c2cc(NC(=O)c3ccccc3)ccc2O1	10.1	1.0	-0.4	-18.3[16.7 µM]	11.9	nt
O=c1c(Cc2c(F)cccc2Cl)c(O)ccn1C1CC1	3.5	nt	-31.0*	-13.4	nt	0.5
COc1ccc(C)cc1NC(=O)CCNS(=O)(=O)c1ccc2c(c1)CC(C)N2C(C)=O (centres undefined)	?	-1.0	2.3	79.0*	-9.1	4.4
COc1ccc(CC(N)c2csc(NC(=O)Nc3ccccc3C(C)C)n2)cc1 (centres undefined)	?	-5.8	-50.5	12.5	-20.1	-0.5
Cc1ccccc1S(=O)(=O)N(C)C[C@@H]1OCc2ccccc2-c2ccccc2C(=O)N([C@H](C)CO)C[C@@H]1C	-5.3	-5.4	-6.5	27.6[16.7 µM]	-7.3	-9.4
CC(C)NC(=O)Nc1ccc2c(c1)C(=O)N([C@@H](C)CO)C[C@@H](C)[C@H](CN(C)S(=O)(=O)c1ccc(F)cc1)OCCCC[C@@H](C)O2	?	-2.7	-1.1	-50.9[16.7 µM]	2.2	nt
Cc1ccc(S(=O)(=O)Nc2cccc3c2O[C@H](CN(C)S(=O)(=O)c2c(C)noc2C)[C@@H](C)CN([C@H](C)CO)C3=O)cc1	0.7	nt	-1.9	nt	4.8	nt
CCCNC(=O)N(C)C[C@H]1Oc2cc(C3=CCCCC3)ccc2S(=O)(=O)N([C@@H](C)CO)C[C@H]1C	-3.8	-4.6	-1.8	-18.5[16.7 µM]	-10.8	-20.9
Cc1c(C=O)c(=O)n(-c2ccccc2)n1C	-2.1	0.2	9.5	2.2	nt	-6.1
C=CCOc1ccccc1CN1CCC(Cc2ccccc2)CC1	23.6*	0.5	-10.2	-4.2	0.6	1.4
Cc1nn(-c2ccccc2)c(C)c1NC(=O)COC(=O)CCOc1ccccc1	15.7	0.8	4.8	-1.0	-0.4	-2.6
Cc1cccc(COC[C@H](Cc2ccccc2)N2CCN(C(=O)c3cccc(Cl)c3)CCC2=O)c1	3.6	nt	-28.0	74.7*	nt	2.1
CCCN1C[C@H](C)[C@H](OC)CN(C)C(=O)c2cc(NS(=O)(=O)c3cn(C)cn3)ccc2OC[C@@H]1C	90.0*	-1.2	1.2	nt	1.4	-1.1
COc1ccc(COC[C@]23N=C4Sc5ccc([N+](=O)[O-])cc5C(=O)N4[C@H](c4ccccc4O2)[C@H]3CO[Si](C)(C)C(C)(C)C)cc1	3.9	nt	nt	6.1[16.7 µM]	-5.2	nt
C[C@@H]1CN([C@@H](C)CO)S(=O)(=O)c2ccc(-c3ccccc3)cc2O[C@H]1CN(C)Cc1ccccc1	nt	nt	6.5	55.2*[16.7 µM]	29.7	-8.1
COc1ccc(OCC(=O)Nc2ccc3oc(-c4ccncc4)nc3c2)cc1	7.1	-12.2	7.8	13.0	3.9	2.3
c1ccc2c(CSc3ncnc4nc[nH]c34)cccc2c1	-3.6	nt	-31.3*	20.9	nt	-0.6
O=C(NCC[C@@H]1CC[C@@H](NS(=O)(=O)c2cccc(F)c2)[C@@H](CO)O1)Nc1cc(F)ccc1F	24.2*	1.6	-3.9	-6.3[16.7 µM]	-14.8	nt
OC(c1cc(-c2ccc(C(F)(F)F)cc2)nc(C(F)(F)F)c1)C1CCCCN1 (centres undefined)	-7.8	-2.2	-56.4	1.8	-38.2	6.9
Cc1noc(C)c1NC(=O)N1C[C@@H](O)COC[C@@H]2O[C@@H](CC(=O)N3CCc4ccccc4C3)CC[C@H]21	2.9	-30.2	4.3	2.0[16.7 µM]	5.3	-1.7
C[C@H](CO)N1C[C@H](C)[C@@H](CN(C)Cc2ccc(C(F)(F)F)cc2)OCCCC[C@H](C)Oc2ccc(NC(=O)Nc3ccc4c(c3)OCO4)cc2C1=O	-8.8	-1.2	3.7	70.9*[16.7 µM]	-5.8	nt
O=C(CC1Sc2ccccc2NC1=O)NNc1ccc(Cl)cc1Cl (centres undefined)	10.3	-4.2	2.9	nt	13.3	-0.5
